Reference: ChEMBL document CHEMBL3822447, “4-(1,2-diarylbut-1-en-1-yl)isobutyranilide derivatives as inhibitors of topoisomerase II” (2016)
The source made the active and inactive calls. The calls are words filed in the database; no cut-off is given here.

Columns and labels:
[1] = Cytotoxicity against human OVCAR5 cells assessed as cell growth inhibition after 72 hrs by MTS assay; type: functional; conditions: OVCAR-5, 72 h
How it was run: (§1)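 Cells grown in RPMI1640 with 10% FBS and 2 mM glutamine at 37°C, 5% CO2; plated at 15 000 cells/mL, treated with compounds 72 h after plating, and survival read by MTS after a further 72 h; dose-response curves plotted.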

[2] = system: HeLa; assay: Cytotoxicity against human HeLa cells assessed as cell growth inhibition after 72 hrs by trypan blue assay; type: functional
How it was run: (§2)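 HeLa (F-12 HAM) and MCF-7 (DMEM) kept in medium with 10% heat-inactivated FCS plus antibiotics; 4-5×10^4 cells/well seeded, compounds added after 24 h at various concentrations, then 72 h more. Viable cells counted by trypan blue; GI50 is the concentration giving 50% fewer cells than control. Mean ± SD from at least three independent experiments.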

[3] = system: MCF7; assay: Cytotoxicity against human MCF7 cells assessed as cell growth inhibition after 72 hrs by trypan blue assay; type: functional; conditions: MCF7, 72 h; how it was run: as §2
[4] = system: A2780; assay: Cytotoxicity against human A2780 cells assessed as cell growth inhibition after 72 hrs by MTS assay; type: functional; conditions: A2780, 72 h; how it was run: as §1
[5] = target: DNA topoisomerase 2-alpha (Homo sapiens) (UniProt P11388); assay: Poisoning activity at human recombinant topoisomerase 2 alpha using supercoiled pBR322 plasmid DNA as substrate assessed as stabilization of covalent DNA-enzyme complex at 50 uM after 60 mins by electrophoretic analysis
Chain of DNA topoisomerase 2-alpha (Homo sapiens) (P11388 whole entry): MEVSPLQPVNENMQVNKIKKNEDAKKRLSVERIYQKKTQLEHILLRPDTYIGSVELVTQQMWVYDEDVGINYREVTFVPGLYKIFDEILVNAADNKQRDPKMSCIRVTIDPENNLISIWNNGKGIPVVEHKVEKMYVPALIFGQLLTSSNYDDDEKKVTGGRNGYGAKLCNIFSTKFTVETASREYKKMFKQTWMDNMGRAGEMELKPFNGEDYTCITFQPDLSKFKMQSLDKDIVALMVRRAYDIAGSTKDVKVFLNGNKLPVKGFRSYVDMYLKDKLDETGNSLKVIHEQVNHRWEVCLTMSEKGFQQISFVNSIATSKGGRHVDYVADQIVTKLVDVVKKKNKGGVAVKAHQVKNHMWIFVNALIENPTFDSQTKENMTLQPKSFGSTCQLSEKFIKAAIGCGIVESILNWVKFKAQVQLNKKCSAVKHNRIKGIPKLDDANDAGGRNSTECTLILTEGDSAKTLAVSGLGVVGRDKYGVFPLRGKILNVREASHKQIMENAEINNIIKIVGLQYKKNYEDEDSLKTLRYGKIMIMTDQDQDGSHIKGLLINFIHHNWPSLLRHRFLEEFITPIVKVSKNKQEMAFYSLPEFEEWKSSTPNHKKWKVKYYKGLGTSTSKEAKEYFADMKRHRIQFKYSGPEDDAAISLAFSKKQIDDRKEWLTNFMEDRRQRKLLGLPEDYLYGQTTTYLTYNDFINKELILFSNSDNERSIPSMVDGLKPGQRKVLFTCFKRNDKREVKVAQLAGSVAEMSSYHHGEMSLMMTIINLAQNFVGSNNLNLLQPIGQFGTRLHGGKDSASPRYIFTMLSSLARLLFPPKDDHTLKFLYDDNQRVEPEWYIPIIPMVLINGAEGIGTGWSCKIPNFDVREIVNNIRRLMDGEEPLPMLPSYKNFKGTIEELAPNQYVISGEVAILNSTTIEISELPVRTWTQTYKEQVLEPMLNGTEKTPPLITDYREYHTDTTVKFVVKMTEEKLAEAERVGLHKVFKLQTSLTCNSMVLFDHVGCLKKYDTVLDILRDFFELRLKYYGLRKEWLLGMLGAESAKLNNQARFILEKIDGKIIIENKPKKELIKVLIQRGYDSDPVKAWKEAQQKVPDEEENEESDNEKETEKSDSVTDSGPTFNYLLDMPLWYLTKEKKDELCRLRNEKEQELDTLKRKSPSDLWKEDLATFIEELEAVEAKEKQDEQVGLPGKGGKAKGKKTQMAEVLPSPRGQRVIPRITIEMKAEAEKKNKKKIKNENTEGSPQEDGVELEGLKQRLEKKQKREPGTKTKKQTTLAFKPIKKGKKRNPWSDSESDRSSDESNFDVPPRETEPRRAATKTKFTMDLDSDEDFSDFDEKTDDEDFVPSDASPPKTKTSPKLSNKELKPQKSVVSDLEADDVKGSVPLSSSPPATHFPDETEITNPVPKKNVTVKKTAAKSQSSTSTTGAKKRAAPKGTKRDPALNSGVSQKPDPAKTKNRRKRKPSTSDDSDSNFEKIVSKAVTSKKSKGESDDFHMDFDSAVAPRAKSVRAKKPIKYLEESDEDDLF
How it was run: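 Cleavage assay: 0.25 µg supercoiled pBR322 with 10 U human recombinant topoisomerase IIα and compound, 60 min at 37°C. Stopped with SDS buffer and 50 µg/mL proteinase K for 30 min at 37°C, then resolved on 1% agarose containing 0.5 µg/mL ethidium bromide in TBE, with UV imaging.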

[6] = target: DNA topoisomerase 2-alpha (Homo sapiens) (UniProt P11388); assay: Inhibition of human recombinant topoisomerase 2 alpha-mediated relaxation of supercoiled pBR322 plasmid DNA at 50 uM after 60 mins by electrophoretic analysis
How it was run: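 Relaxation assay: 0.25 µg supercoiled pBR322 incubated with 1U human recombinant topoisomerase IIα and compound for 60 min at 37°C; m-AMSA reference at 10 µM. Stopped with SDS stop buffer plus 50 µg/mL proteinase K for 30 min at 37°C, run on 1% agarose, then stained with 1 µg/mL ethidium bromide in TAE.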

Question: Which GI50 [1] does the source give for CC/C(=C(/c1ccc(NC(=O)C(C)C)cc1)c1ccc(OC)cc1)c1ccc(OCc2ccccc2)cc1 here?
Answer: > 50 µM

Question: And the GI50 [2]?
Answer: 4.2 µM

Question: What about the GI50 [3] of the same compound?
Answer: 29 µM

Question: And the GI50 [4]?
Answer: > 50 µM

Question: With CC/C(=C(\c1ccccc1)c1ccc(N)cc1)c1ccccc1 as the compound, how does the GI50 [1] read?
Answer: > 50 µM

Question: And the GI50 [2]?
Answer: > 30 µM

Question: What about the GI50 [3] of the same compound?
Answer: > 30 µM

Question: And the GI50 [4]?
Answer: > 50 µM

Question: For CC/C(=C(\c1ccc(O)cc1)c1ccc(NC(=O)C(C)C)cc1)c1ccccc1, which GI50 [1] is on record?
Answer: 42 µM

Question: What about the GI50 [2] of the same compound?
Answer: 9.9 µM

Question: And the GI50 [3]?
Answer: 14.7 µM

Question: What about the GI50 [4] of the same compound?
Answer: 34 µM

Question: With CC/C(=C(\c1ccccc1)c1ccc(NC(=O)C(C)C)cc1)c1ccc(Cl)cc1Cl as the compound, how does the GI50 [1] read?
Answer: > 50 µM

Question: What about the GI50 [2] of the same compound?
Answer: 3.3 µM

Question: What about the GI50 [3] of the same compound?
Answer: 8.3 µM

Question: And the GI50 [4]?
Answer: 8.4 µM

Question: And the Activity [5]?
Answer: Active

Question: What does the source list for CC/C(=C(\c1ccccc1)c1ccc(NC(=O)C(C)C)cc1)c1ccc(O)cc1?
Answer: GI50 [1]: 8.7 µM; GI50 [2]: 3.8 µM; GI50 [3]: 8.1 µM; GI50 [4]: 3.7 µM

Question: Which results are given for CC/C(=C(/c1ccccc1)c1ccc(NC(=O)C(C)C)cc1)c1ccc(O)cc1?
Answer: GI50 [1]: 12.1 µM; GI50 [2]: 5.1 µM; GI50 [3]: 8.5 µM; GI50 [4]: 4.6 µM; inhibition [6]: Active

Question: Which GI50 [1] does the source give for CC/C(=C(/c1ccccc1)c1ccc(NC(=O)C(C)C)cc1)c1ccccc1 here?
Answer: > 50 µM

Question: What about the GI50 [2] of the same compound?
Answer: 28.1 µM

Question: And the GI50 [3]?
Answer: > 30 µM

Question: And the GI50 [4]?
Answer: 31.6 µM

Question: Which results are given for CC/C(=C(/c1ccccc1)c1ccc(NC(=O)C(C)C)cc1)c1ccc(OCc2ccccc2)cc1?
Answer: GI50 [1]: > 50 µM; GI50 [2]: > 30 µM; GI50 [3]: > 30 µM; GI50 [4]: > 50 µM

Question: Which results are given for CC/C(=C(/c1ccc(NC(=O)C(C)C)cc1)c1ccc(OC)cc1)c1ccc(O)cc1?
Answer: GI50 [1]: 29.3 µM; GI50 [2]: 5.8 µM; GI50 [3]: 13.6 µM; GI50 [4]: 13.6 µM; inhibition [6]: Active

Question: With CC/C(=C(\c1ccc(NC(=O)C(C)C)cc1)c1ccc(OC)cc1)c1ccccc1 as the compound, how does the GI50 [1] read?
Answer: > 50 µM

Question: What about the GI50 [2] of the same compound?
Answer: 10.1 µM

Question: What about the GI50 [3] of the same compound?
Answer: 27.9 µM

Question: And the GI50 [4]?
Answer: 17.4 µM

Question: For CC/C(=C(\c1ccc(O)cc1)c1ccc(NC(=O)C(C)C)cc1)c1ccc(Cl)cc1Cl, which GI50 [1] is on record?
Answer: 28.8 µM

Question: What about the GI50 [2] of the same compound?
Answer: 8.7 µM

Question: What about the GI50 [3] of the same compound?
Answer: 12.5 µM

Question: What about the GI50 [4] of the same compound?
Answer: 15.7 µM
